From ChEMBL document CHEMBL4765333, “Novel NO-releasing scopoletin derivatives induce cell death via mitochondrial apoptosis pathway and cell cycle arrest” (Eur J Med Chem, 2020) come the findings set out here.

Series [1] has as its system MDA-MB-231. Kind of series: Induction of apoptosis in human MDA-MB-231 cells assessed as viable cells at 2 uM after 24 hrs by Annexin V/propidium iodide based flow cytometric analysis (reference value: 99%). Format: functional. The note with it: read-out: Activity. The procedure, abridged: (§1)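 MDA-MB-231 cells (2×10^5/well) attached 24 h, then treated 24 h with 1, 1.5, 2 or 3 µM, DMSO as control. Cells harvested, PBS-washed, resuspended in binding buffer, stained with Annexin V and PI for 30 min at 37°C in the dark, and analysed by flow cytometry for quadrant percentages; three experiments.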
In general terms: In flow cytometry, cells or beads pass a laser one at a time.

Series [2] has as its system MDA-MB-231. The experiment in a line: Induction of apoptosis in human MDA-MB-231 cells assessed as increase in cleaved PARP protein expression incubated for 8 hrs by Western blot analysis. The format is functional, cell-based. Particulars: dose 1.5-6 µM. The procedure, abridged:
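MDA-MB-231 cells (8×10^5 per 60 mm dish) attached 24 h, then exposed 8 h to 1.5, 3 or 6 µM, DMSO as control. Lysates quantified by BCA; 30 µg protein run on 4–20% SDS-PAGE, transferred to PVDF, probed for Bcl-2, Bax, Bad, cleaved caspase-9, cleaved caspase-3 and PARP, with ECL detection. Densitometric relative levels; three experiments.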
(In general: A western blot detects proteins with antibodies after separation by electrophoresis.)

In series [3] the test system is MDA-MB-231. Kind of series: Induction of cell cycle arrest in human MDA-MB-231 cells assessed as accumulation at G0/G1 phase at 2 uM measured after 24 hrs by propidium iodide staining based flow cytometric method (reference value: 45.71%). Format: functional.
For series [4], the system named is MCF7. The experiment in a line: Anticancer activity against human MCF7 cells assessed as inhibition of cell proliferation measured after 48 hrs by MTT assay. The format is functional, cell-based. Particulars: MCF7, 48 h. Put shortly: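 Cells seeded at ~5,000/well, grown 24 h to partial monolayer, then exposed 48 h at 37°C, 5% CO2 to 0.5, 1, 2, 4, 10 and 20 µM (DMSO ≤0.1%). MTT final 0.5 mg/ml for 4 h, formazan dissolved in DMSO, A570. Survival expressed as % of untreated control; IC50 from dose-response curves; three independent experiments. MDA-MB-231, MCF-7, HepG2 in DMEM; A549 and LO-2 in RPMI-1640; 10% FBS.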
(In general: Tetrazolium assays rely on reduction of a dye to a coloured formazan, in cell work by metabolically active cells.)

Series [5] in a line: Induction of intracellular reactive oxygen species generation in human MDA-MB-231 cells assessed as proportion of FL1-H negative cells at 1.5 uM measured after 24 hrs by DCFH-DA staining based flow cytometry analysis (reference value: 52.2%). Format: functional, MDA-MB-23.
Series [6] concerns MDA-MB-231. Kind of series: Induction of cell cycle arrest in human MDA-MB-231 cells assessed as accumulation at G2/M phase at 1.5 uM measured after 24 hrs by propidium iodide staining based flow cytometric method (reference value: 18.55%). Format: functional.
The subject of series [7] is MDA-MB-231. Kind of series: Induction of apoptosis in human MDA-MB-231 cells assessed as viable cells at 3 uM after 24 hrs by Annexin V/propidium iodide based flow cytometric analysis (reference value: 99%). Particulars: read-out: Activity. The format is functional. Put shortly: as §1
The test system of series [8] is MDA-MB-231. The experiment in a line: Induction of apoptosis in human MDA-MB-231 cells assessed as necrotic cells at 2 uM after 24 hrs by Annexin V/propidium iodide based flow cytometric analysis (reference value: 0.019%). The format is functional. Put shortly:
as §1

A short description of series [9]: Induction of intracellular reactive oxygen species generation in human MDA-MB-231 cells assessed as proportion of FL1-H positive cells at 2 uM pretreated with ROS scavenger, NAC for 2 hrs prior to incubation with compound and measured after 24 hrs by DCFH-DA staining based flow cytometry analysis (reference value: 47.8%). The format is functional, MDA-MB-23. Put shortly:
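MDA-MB-231 seeded at 2×10^5 cells/well, grown 24 h, pretreated with NAC (2.5 mM) for 2 h, then given 2 µM compound for 24 h. Cells loaded with DCFH-DA 30 min at 37°C in the dark, washed in PBS, resuspended in serum-free medium and read by flow cytometry; three independent experiments.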

The test system of series [10] is MDA-MB-231. The experiment in a line: Induction of apoptosis in human MDA-MB-231 cells assessed as viable cells at 1.5 uM after 24 hrs by Annexin V/propidium iodide based flow cytometric analysis (reference value: 99%). Format: functional. The note with it: read-out: Activity. The procedure, abridged: as §1
Series [11] concerns MDA-MB-231. The experiment in a line: Induction of intracellular reactive oxygen species generation in human MDA-MB-231 cells at 1 uM measured after 24 hrs by DCFH-DA staining based flow cytometry analysis relative to control. The format is functional. Put shortly: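 MDA-MB-231 cells at 2×10^5 cells/well, grown 24 h, exposed 24 h to compound (1, 1.5, 2 µM) or DMSO control. Cells then took up DCFH-DA for 30 min at 37°C in the dark, were PBS-washed, resuspended in serum-free medium and analysed by flow cytometry. Relative DCF level vs control; mean ± SD, n = 3.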

Series [12] can be described thus: Prodrug release in human MDA-MB-231 cells assessed as increase in intracellular NO level at 1 to 10 uM measured after 2.5 hrs by DAF-FM DA reagent based scanning electron microscopy. The format is ADME, cell-based. Particulars: mda-mb-231, 2.5 h, in the assay text read “laser scanning confocal microscopy” for “scanning electron microscopy”, dose 1-10 µM. Put shortly: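 After 24 h growth at 5×10^4 cells/well, MDA-MB-231 cells loaded with DAF-FM DA (5 µM) 30 min at 37°C, 5% CO2, PBS-washed, then incubated 2.5 h with compound at 1 or 10 µM (scopoletin at 10 µM). NO fluorescence imaged by laser scanning confocal microscopy.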

Series [13] has as its system MDA-MB-231. The experiment in a line: Induction of apoptosis in human MDA-MB-231 cells assessed as early apoptotic cells at 1.5 uM after 24 hrs by Annexin V/propidium iodide based flow cytometric analysis (reference value: 0.94%). The format is functional. The procedure, abridged: as §1
Series [14] concerns MDA-MB-231. The experiment in a line: Induction of mitochondrial membrane potential depolarization in human MDA-MB-231 cells assessed as proportion of cells with depolarized MMP at 1.5 uM incubated for 18 hrs by JC-1 staining based flow cytometry (reference value: 0.72%). The format is functional.
Series [15] deals with A549. Kind of series: Anticancer activity against human A549 cells assessed as inhibition of cell proliferation measured after 48 hrs by MTT assay. Particulars: A549, 48 h. Format: functional, cell-based. The procedure, abridged: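 Cells seeded at ~5,000/well, grown 24 h to partial monolayer, then exposed 48 h at 37°C, 5% CO2 to 0.5, 1, 2, 4, 10 and 20 µM (DMSO ≤0.1%). MTT final 0.5 mg/ml for 4 h, formazan dissolved in DMSO, A570. Survival expressed as % of untreated control; IC50 from dose-response curves; three independent experiments.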

Series [16] deals with MDA-MB-231. Kind of series: Induction of apoptosis in human MDA-MB-231 cells assessed as early apoptotic cells at 1 uM after 24 hrs by Annexin V/propidium iodide based flow cytometric analysis (reference value: 0.94%). The format is functional. The procedure, abridged: as §1
Series [17] has as its system MDA-MB-231. The experiment in a line: Induction of apoptosis in human MDA-MB-231 cells assessed as early apoptotic cells at 3 uM after 24 hrs by Annexin V/propidium iodide based flow cytometric analysis (reference value: 0.94%). The format is functional. Put shortly:
as §1

Series [18] is described as follows: Induction of intracellular reactive oxygen species generation in human MDA-MB-231 cells assessed as proportion of FL1-H negative cells at 2 uM measured after 24 hrs by DCFH-DA staining based flow cytometry analysis (reference value: 52.2%). Format: functional, MDA-MB-23.
Series [19] relates to MDA-MB-231. The experiment in a line: Induction of apoptosis in human MDA-MB-231 cells assessed as early apoptotic cells at 2 uM after 24 hrs by Annexin V/propidium iodide based flow cytometric analysis (reference value: 0.94%). Format: functional. The procedure, abridged: as §1

One may read the IC50 as the point on the concentration scale where inhibition reaches its midpoint. Regarding `COc1cc2cc(N)c(=O)oc2cc1OCCCOc1no[n+]([O-])c1S(=O)(=O)c1ccccc1`, the viability at 2 µM in series [1] was 71.1%. Also, the Activity entry in series [2] was “Dose-dependent effect”; in [3], 38.05%; in series [5] it was 17.3%; in series [6], 30.11%; in series [8], 0.2%; in series [9] it was 51%. For the same molecule, the Activity in series [13] was determined as 10.8%; in [14], 17.7%; in [16], 3.75%; in [17] it was 13.6%; in [18], 11.2%; in series [19], 12.9%. Also, the IC50 in series [4] worked out at 1.91 µM; in series [15], 4.18 µM. Further, the viability at 3 µM in series [7] was 65.6%. For the same molecule, in [10], the viability at 1.5 µM is 75.7%. In addition, in series [11], the “fold change (FC)” value came to 1.31. Besides, the Drug metabolism result in series [12] is “Metabolite_Detected”.
